Data reported in article PMC7709506 (ESMO Open, 2020).

Test system: FGFR and VEGFR pathways
Assay: Soluble biomarkers of FGFR and VEGFR pathways
Set-up: species or system human
Settings: in vivo
Summary of the method: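 Plasma FGF23, sVEGFR2, sVEGFR1, VEGF, FGF2 and PGF were sampled at baseline, day 8 and day 29 during oral test compound dosing and analysed in batches during or at study end. Values are expressed as percentage change from baseline (day 1 predose).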

With `Cn1cc(-c2ccc3c(c2)ncn3-c2cc(NS(=O)(=O)C3CC3)cc(-c3ccc(F)cc3F)c2)cn1` [ODM-203] the “percentage mean changes in soluble markers FGF23, VEGFR2, VEGF and PGF” value was “appeared to be dose dependent”.
